# High-throughput results deposited in PubChem by Broad Institute.
# The list is not random: actives were taken first. Their share in the collection is about 3.2%.
# DENV2 CPE rescue – inhibitors of DENV2 cytopathic effect; DENV2-infected cells, cytopathic effect rescue, plate reader; CPE inhibition, % at 9.99 µM; 350,000 tested, 1.7% active; in the data active = CPE inhibition above about 20%, passing the limit was not always enough; inconclusive = no clear call, values can overlap the other calls; tested in BHK-21 cells;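 note: 0% = median of neutral control wells and 100% = median of positive control wells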
# PfHsp90 set2 – growth inhibition of yeast expressing Plasmodium Hsp90 | S. cerevisiae expressing PfHsp90, BacTiter-Glo ATP, 48 h; yeast lacking PDR1 and PDR3 efflux regulators | inhibition, % at 9.4 µM | 310,000 tested, 0.32% active;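 active = every replicate shows inhibition above about 80%, whatever the replicate mean, limit read from the data; inconclusive = mean inhibition reaches the set limit but some replicate falls short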;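 note: 0% = DMSO neutral controls and 100% = 20 µM radicicol positive controls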
# Ecoli rRNA inh – inhibits bacterial ribosomal RNA function over humanized ribosomes. E. coli WT GFP vs humanized-ribosome RFP mutants, fluorescence, 24 h; stronger effect = lower value; DMSO median 0, no signal -100. GFP signal change (wild-type ribosome), % (no concentration beside the values). 350,000 tested, 1.6% active. AID 720706;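 active = significant combined selectivity score with lowered wild-type GFP, culture density cut under 30%, mutant RFP and density less affected; inactive = any of these conditions unmet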
# MLL AF4-AF9 inh – blocks AF4 peptide binding to human AF9; AlphaScreen, biotin-AF4 peptide binding to FLAG-AF9; inhibition, % at 10 µM; 350,000 tested, 0.47% active; AID 651704;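 active = every replicate reaching a set inhibition limit, whatever the replicate mean, cut at about 25% in these data; inconclusive = mean inhibition reaches that limit but some replicates miss it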;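 note: 0% = plate neutral control median and 100% = total signal loss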
# Target sequence (P42568 whole entry, looked up): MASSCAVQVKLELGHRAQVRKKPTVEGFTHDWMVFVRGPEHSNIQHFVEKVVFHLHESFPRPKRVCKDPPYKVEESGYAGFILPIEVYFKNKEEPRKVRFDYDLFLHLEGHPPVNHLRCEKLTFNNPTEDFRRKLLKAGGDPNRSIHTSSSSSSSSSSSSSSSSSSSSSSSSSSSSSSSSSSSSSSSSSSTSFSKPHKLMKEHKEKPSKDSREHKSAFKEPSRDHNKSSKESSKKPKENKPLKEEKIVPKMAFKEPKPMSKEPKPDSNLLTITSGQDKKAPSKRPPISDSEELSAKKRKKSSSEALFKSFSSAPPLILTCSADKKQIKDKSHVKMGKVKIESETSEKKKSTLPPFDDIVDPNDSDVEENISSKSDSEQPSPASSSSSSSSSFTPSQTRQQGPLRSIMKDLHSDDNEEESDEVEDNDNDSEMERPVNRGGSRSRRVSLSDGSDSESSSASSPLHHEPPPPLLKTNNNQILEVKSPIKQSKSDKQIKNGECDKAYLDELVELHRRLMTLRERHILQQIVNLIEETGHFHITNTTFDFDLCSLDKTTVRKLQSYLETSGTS
# Cneo AK release – Cryptococcus neoformans lysis via adenylate kinase release; C. neoformans lysis, adenylate kinase release luminescence, 4 h; normalised: neutral wells 0, clomiphene wells 100; lysis activity, % at 15 µM; 360,000 tested, 0.2% active; AID 651654;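 active = mean lysis activity across replicates of at least 80%, whatever share of replicates individually reach that level; inactive = mean lysis activity below 80%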
#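 Schedule: static 4 h at 37 °C with compound, 1 h detection; system: C. neoformans cells; benchmarks: Clomiphene as positive control; buffer or medium: fresh YPD medium; measure: luminescence rise reflecting yeast cell lysis; measured by: luminescent adenylate kinase detection reagent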
# S100A4 MyoIIA – S100A4-myosin IIA interaction inhibition | inhibition, % at 10.7 µM | 360,000 tested, 0.14% active | P26447 | S100A4/TAMRA-MyoIIA peptide fluorescence polarization | AID 652163;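 active = mean inhibition of at least 70% across replicates, with every replicate also reaching that level; inconclusive = mean inhibition reaches 70% but some replicates fall short; inactive = mean inhibition below 70%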
# Target sequence (P26447 whole entry, looked up): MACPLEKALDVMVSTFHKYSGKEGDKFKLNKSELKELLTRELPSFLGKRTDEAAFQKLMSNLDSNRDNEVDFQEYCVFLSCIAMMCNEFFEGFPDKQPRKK
#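 Material: S100A4 monomer (human). Medium: Calcium-containing HEPES buffer, pH 7.2. Probe or stimulus: labelled myosin peptide probe, 5 nM. Compound dosing: one concentration per compound. Timing: polarization read 5 min after assay mix addition, stable 5–60 min. Benchmarks: DMSO as neutral control, TFP as positive control.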
# An asterisk follows results filed as active; ? = inconclusive; . = not tested or not shown; ! = not active in a repeat.
SMILES,DENV2 CPE rescue,PfHsp90 set2,Ecoli rRNA inh,MLL AF4-AF9 inh,Cneo AK release,S100A4 MyoIIA
C[C@H]1CN([C@@H](C)CO)C(=O)c2cccc(NC(=O)c3cnccn3)c2O[C@@H]1CN(C)Cc1ccc2c(c1)OCO2,24*,.,1,1,56,1
Clc1ccc2[nH]c3c(c2c1)CCc1cn[nH]c1-3,.,110*,.,.,0,.
CCC(=O)N1[C@@H]2c3ccc(-c4ccncc4)c(=O)n3C[C@H]1[C@H](CO)[C@H]2C(=O)NC1Cc2ccccc2C1,-8,.,-2,-11,51,154*
C[C@H](CO)N1C[C@H](C)[C@H](CN(C)Cc2ccncc2)Oc2c(NC(=O)NC3CCCCC3)cccc2C1=O,16,.,1,0,-1,-6
CN(C)CC#Cc1cccc(-c2nc(C(=O)N[C@@H]3CCN(Cc4ccccc4)C3)cc3c2[C@H](CCO)N(S(=O)C(C)(C)C)C3)c1 (some centres not stated),48*,.,.,16,.,-56
C[C@@H]1CN([C@@H](C)CO)C(=O)c2cc(/C=C/c3ccccc3)cnc2O[C@H]1CN(C)S(=O)(=O)c1cccs1,-1,.,-3,0,2,94*
O=C(Cc1ccncc1)NCC[C@@H]1CC[C@H](NC(=O)C2CCOCC2)[C@H](CO)O1,-4,.,1,0,-2,7
O=C(O)c1cccc(NN=C2c3ccccc3-c3ccccc32)c1,3,106*,-53*,2,.,-8
C[C@H](CO)N1C[C@H](C)[C@@H](CN(C)S(=O)(=O)c2ccccc2)OCCCC[C@H](C)Oc2ccc(NS(=O)(=O)c3cccs3)cc2C1=O,2,.,-3,3,-8,-1
CCCNC(=O)N1CC2(C1)[C@@H](c1ccccc1)[C@H](CO)N2CC1CC1,?,.,-1,0,.,4
COc1ccc(CN(C)C[C@H]2Oc3ccc(N(C)C)cc3CC(=O)N([C@H](C)CO)C[C@H]2C)cc1,-4,.,1,0,-1,3
CC(=O)c1ccc(OCc2cc(C(=O)N3CCCCC3c3cccnc3)no2)cc1 (configuration not stated),-2,.,-28*,5,-11,2
C[C@H](CO)N1C[C@H](C)[C@@H](CN(C)C(=O)Nc2ccccc2)Oc2c(NS(=O)(=O)c3ccccc3)cccc2C1=O,25*!,-2,-2,-6,48,44
CN1c2ccc(-c3ccccc3)cc2[C@@H]2[C@@H](CCN2C(=O)CN2CCOCC2)[C@@H]1CO,?,.,2,1,5,-6
COc1ccc(/C=C/C=O)cc1,5,.,.,-2,-42,6
O=S(=O)(Cc1ccccc1)N1[C@H](CO)[C@@H](c2ccccc2)C12CN(CCC(F)(F)F)C2,-10,.,-4,3,.,-8
CCCNC(=O)NC[C@H]1[C@H](c2ccc(C3=CCCCC3)cc2)[C@@H](CO)N1C(C)=O,22*,.,1,4,6,-6
C=CC[C@]12C=C(OC)C(=O)C(OC)=C1O[C@@H](c1ccc3c(c1)OCO3)[C@H]2C,30*,.,2,-1,-2,-15
Cc1cc(Cl)ccc1NC(=S)N1CCN(C(=O)c2ccco2)CC1,8,4,-37*,0,-1,-3
C[C@@H]1CN([C@H](C)CO)C(=O)c2cc(-c3ccc(F)cc3)cnc2O[C@H]1CN(C)C(=O)CN(C)C,-3,.,8,1,0,-3
CCC(=O)Nc1ccc2c(c1)C(=O)N(C)C[C@@H](OC)[C@@H](C)CN(C(=O)C1CCC1)[C@@H](C)CO2,-4,.,-2,0,0,-9
COc1ccc(-c2sc3cc(OC)c(OC)cc3c2C#CC(C)(C)O)cc1,24*,-9,-6,-1,0,-12
CN(C)C(=O)c1cccc(-c2ccc3n(c2=O)C[C@H]2[C@H](CO)[C@@H](C(=O)NCC(F)(F)F)[C@@H]3N2C)c1,-4,.,1,2,-1,8
C[C@@H]1CN([C@H](C)CO)C(=O)c2ccccc2-c2ccccc2CO[C@@H]1CN(C)C,-2,.,2,-3,-3,20
C[C@H](CO)N1C[C@H](C)[C@H](CN(C)Cc2ccc(-c3ccccc3)cc2)Oc2ccc(NS(=O)(=O)c3cccs3)cc2CC1=O,51*,.,-3,-1,1,-3
SMILES,DENV2 CPE rescue,PfHsp90 set2,Ecoli rRNA inh,MLL AF4-AF9 inh,Cneo AK release,S100A4 MyoIIA
COc1ccc(-c2cc(=O)oc3cc(OCC(C)=O)ccc23)cc1,9,32,8,2,1,5
COC(=O)c1ccc(CN2CCCC(CO)(Cc3ccccc3F)C2)cc1 (configuration not stated),-5,1,-20*,2,-5,-1
Cc1ccc(C)c(OCCC(=O)Nc2cccc(S(=O)(=O)NC3=NCCCCC3)c2)c1,-1,15,-22*,0,-1,-7
COc1ccc(C#Cc2ccc([C@@H]3[C@H](CO)N4CCCCN(C(=O)Nc5ccccc5)C[C@@H]34)cc2)cc1,34*,.,-60,1,0,-4
COc1ccc(S(=O)(=O)N(C)C[C@H]2Oc3ccc(NC(=O)Nc4ccc5c(c4)OCO5)cc3CC(=O)N([C@@H](C)CO)C[C@@H]2C)cc1,97*,-23,-1,.,1,-32
CN(C)CCCN(C(=O)c1ccco1)c1nc(-c2ccc(Cl)cc2)cs1,-1,10,-33,26*,-2,-2
C[C@@H](NC(=O)C[C@@H]1CC[C@H](NC(=O)C2CCC2)[C@H](CO)O1)c1ccccc1,7,.,0,1,11,107*
O=C(N[C@@H]1CC[C@H](CCNS(=O)(=O)Cc2ccccc2)O[C@H]1CO)c1ccc2c(c1)OCO2,10,.,-1,-2,-1,19
O=C1OC[C@H]2CCCN2C(=O)[C@@H](CC(=O)N(CCO)Cc2ccccc2)C/C=C\C[C@H]1Cc1ccc(F)cc1,?,-17,-10,3,17,-3
O=C1NC(=S)NC1=Cc1ccc(Cl)cc1Cl,-11,.,-25*,3,-1,-3
CO[C@H]1CN(C)C(=O)c2ccc(NC(C)=O)cc2OC[C@H](C)N(C(=O)c2ccccc2F)C[C@H]1C,.,.,0,.,-4,.
C[C@@H]1CN([C@H](C)CO)C(=O)Cc2cc(NC(=O)CCN3CCOCC3)ccc2O[C@@H]1CN(C)S(=O)(=O)c1ccc(Cl)cc1,-3,.,-1,1,-4,-5
COc1ccc(-c2cn(CC[C@H]3CC[C@H](NC(=O)NC(C)C)[C@H](CO)O3)nn2)cc1,-4,.,-2,-3,-2,32
COc1cc(/C=C2/SC(=S)N(CC(=O)Nc3cccnc3)C2=O)cc(OC)c1OC,.,21,.,.,.,.
